# Data reported in publication PMC4097887 (Journal of medicinal chemistry, 2008).
# Marks after values point to notes of the source that are not given here.
# Tests used:
# AML animal model = conditions: cited from earlier work
# KG-1 AML cells [1] = assay: KG-1 proliferation inhibition; assay type: cell-based, human
# Method in brief: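 KG-1 cells in medium with 5% FBS attached overnight and were then exposed to test compound in Me2SO or to Me2SO alone (final 0.1%) for the indicated time. Cells were harvested and counted with a hemocytometer in triplicate wells. Proliferation inhibition is given as IC50 and as percent inhibition at the highest concentration tested.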
# KG-1 AML cells [2] = assay: KG-1 cell apoptosis; assay type: cell-based, human
# Method in brief: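 Cells in medium with 5% FBS attached overnight, then exposed to test compound in Me2SO or to Me2SO alone (final 0.1%). Exposure was 24 h for HL-60R and 48 h for KG-1. Apoptotic cells were scored by acridine orange staining on at least three replicates and expressed as percent apoptosis.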
# [3] = test system: DU-145, MDA-MB-231 and H292 cancer cell lines; assay: Proliferation inhibition of the three solid tumor cell lines; assay type: cell-based, human
# Method in brief: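 DU-145, MDA-MB-231 and H292 cells attached for 24 h and were then treated for 72 h with test compound in Me2SO or with vehicle alone (final Me2SO 0.1%). Medium and compound were replaced at 48 h. Viable cells were measured by tetrazolium (MTS-type) reduction in triplicate per concentration, and IC50 values were calculated from these counts.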
# [4] = target: T1, recombinant human small heterodimer partner (SHP) (Homo sapiens, UniProt Q15466); conditions: cited from earlier work
# T1 sequence (Q15466 1-257): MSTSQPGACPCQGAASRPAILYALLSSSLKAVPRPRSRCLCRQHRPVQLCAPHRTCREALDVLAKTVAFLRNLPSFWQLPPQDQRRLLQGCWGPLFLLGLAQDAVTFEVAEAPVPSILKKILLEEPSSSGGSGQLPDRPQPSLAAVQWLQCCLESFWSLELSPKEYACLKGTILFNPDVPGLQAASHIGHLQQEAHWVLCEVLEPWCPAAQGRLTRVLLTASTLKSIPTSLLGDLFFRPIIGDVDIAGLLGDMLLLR
# [5] = doses found to induce cancer cell apoptosis in vitro; cited from earlier work
# [6] = test system: IGROV ovarian cancer cells; conditions: at antiproliferative IC80 value, propidium iodide staining; cited from earlier work
# [7] = test system: human microvascular endothelial (HMVE) cells; assay: HMVE cell growth inhibition; assay type: cell-based; conditions: 0.5 μM
smiles,measurement,setting,value
"O=C(O)/C=C/c1ccc(-c2ccc(O)c(C34CC5CC(CC(C5)C3)C4)c2)c(Cl)c1 [compound 1, (E)-4-[3′-(1-adamantyl)-4′-hydroxyphenyl]-3-chlorocinnamic acid]",survival in an AML animal model,AML animal model,extension of survival
CC(=O)Nc1ccc(-c2ccc(/C=C/C(=O)O)cc2Cl)cc1C12CC3CC(CC(C3)C1)C2 [compound 2],further reduction of KG-1 antiproliferative activity relative to 3,KG-1 AML cells [1]; 5.0 μM,50%
Nc1ccc(-c2ccc(/C=C/C(=O)O)cc2Cl)cc1C12CC3CC(CC(C3)C1)C2 [compound 3],weakening of KG-1 apoptosis induction relative to 1,KG-1 AML cells [2]; 1.0 μM,67%
same,weakening of KG-1 apoptosis induction relative to 1,KG-1 AML cells [2]; 5.0 μM,27%
same,KG-1 apoptosis at 48 h (%),KG-1 AML cells [2]; 5.0 μM,40 ^j %
same,increase of IC50 for KG-1 proliferation inhibition compared to 1,KG-1 AML cells [1],~3.6 fold
same,"calculated IC50 values higher than those of 1, three solid tumor cell lines",[3],3–4 fold
O=C(O)/C=C/c1ccc(-c2ccc(F)cc2)c(Cl)c1 [compound 5],% inhibition of KG-1 proliferation at highest concentration evaluated,"KG-1 AML cells [1]; 5 μM, 48 h",0%
CC(C)(C)C#Cc1cc(-c2ccc(/C=C/C(=O)O)cc2Cl)ccc1O [compound 6],KG-1 antiproliferative activity as fraction of that of 1,KG-1 AML cells [1]; 5.0 μM,approximately one-third
O=C(O)/C=C/c1ccc(-c2ccc(O)c(C34CC5CC(CC3C5)C4)c2)c(Cl)c1 [compound 8],KG-1 apoptotic activity as % of that exhibited by 1,KG-1 AML cells [2]; 5.0 μM,31%
same,KG-1 apoptosis at 48 h (%),KG-1 AML cells [2]; 5.0 μM,16 ^j %
same,KG-1 proliferation inhibition relative to 1,KG-1 AML cells [1]; 5.0 μM,1.2 fold
same,"calculated IC50 values higher than those of 1, three solid tumor cell lines",[3],10–20 fold
"O=C(O)c1ccc2cc(-c3ccc(O)c(C45CC6CC(CC(C6)C4)C5)c3)ccc2c1 [compound 13, 6-[3′-(1-adamantyl)-4′-hydroxyphenyl]-2-naphthoic acid]","affinity of [5,5′-3H2]AHPN for recombinant human SHP",[4],low nanomolar affinity
"O=C(O)/C=C/c1ccc(-c2ccc(O)c(C34CC5CC(CC(C5)C3)C4)c2)cc1 [compound 15, (E)-4-[3′-(1-adamantyl)-4′-hydroxyphenyl]cinnamic acid]",adverse systemic effects in mice,[5],produced adverse systemic effects
same,apoptosis induced in ovarian cancer cell line,[6],50%
O=C(O)c1ccc2cc(-c3cccc(C45CC6CC(CC(C6)C4)C5)c3)ccc2c1 [compound 18],HMVE cell growth inhibition at 72 h (%),[7]; 72 h (Table 1),moderate
CC(C)(C)c1cc(-c2ccc3cc(C(=O)O)ccc3c2)ccc1O [compound 21],reduction of HMVE cell growth inhibition relative to 13,[7],7 fold
